Tests used:
[1] = target: T1, Integrin alpha-IIb/beta-3 (Homo sapiens, UniProt P08514+P05106); experiment: Antagonist activity at GP2b/GP3a receptor in human platelet rich plasma assessed as inhibition of ADP-induced platelet aggregation preincubated for 1 min followed by ADP addition by aggregometric method
Summary of the method: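 Human PRP from apheresis platelets, PPP from centrifugation at 3000r/min for 10 min used as reference. Compound in saline or 0.2% aqueous DMSO added to PRP, incubated 1 min, then ADP 20 μM (per table footnotes; methods list 10 μM) added. Light transmission aggregometry at 37°C, maximal aggregation vs PPP. Inhibition relative to control aggregation ratio. IC50 from at least four concentrations.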

[2] = target: T1, Integrin alpha-IIb/beta-3; experiment: Antagonist activity at GP2b/GP3a receptor in human platelet rich plasma assessed as inhibition of thrombin-induced platelet aggregation preincubated for 1 min […] by aggregometric method
Summary of the method: (§1)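 Aggregometry at 37°C in human apheresis PRP, PPP as reference. Compound in saline or 0.2% aqueous DMSO preincubated 1 min before inducer: collagen 1 μg/ml, thrombin 0.26 U/ml or U46619 2 μM (figure and table values; methods state 9 μg/ml, 1 U/ml, 6 μM). Percent inhibition vs control. IC50 from at least four concentrations, means of two to three dose-response curves.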

[3] = target: T1, Integrin alpha-IIb/beta-3; experiment: Antagonist activity at GP2b/GP3a receptor in human platelet rich plasma assessed as inhibition of U46619-induced platelet aggregation preincubated for 1 min […] by aggregometric method; summary of the method: as §1
[4] = target: T1, Integrin alpha-IIb/beta-3; experiment: Antagonist activity at GP2b/GP3a receptor in human platelet rich plasma assessed as inhibition of collagen-induced platelet aggregation preincubated for 1 min […] by aggregometric method; summary of the method: as §1

T1 sequence (P05106 27-788 limits assumed): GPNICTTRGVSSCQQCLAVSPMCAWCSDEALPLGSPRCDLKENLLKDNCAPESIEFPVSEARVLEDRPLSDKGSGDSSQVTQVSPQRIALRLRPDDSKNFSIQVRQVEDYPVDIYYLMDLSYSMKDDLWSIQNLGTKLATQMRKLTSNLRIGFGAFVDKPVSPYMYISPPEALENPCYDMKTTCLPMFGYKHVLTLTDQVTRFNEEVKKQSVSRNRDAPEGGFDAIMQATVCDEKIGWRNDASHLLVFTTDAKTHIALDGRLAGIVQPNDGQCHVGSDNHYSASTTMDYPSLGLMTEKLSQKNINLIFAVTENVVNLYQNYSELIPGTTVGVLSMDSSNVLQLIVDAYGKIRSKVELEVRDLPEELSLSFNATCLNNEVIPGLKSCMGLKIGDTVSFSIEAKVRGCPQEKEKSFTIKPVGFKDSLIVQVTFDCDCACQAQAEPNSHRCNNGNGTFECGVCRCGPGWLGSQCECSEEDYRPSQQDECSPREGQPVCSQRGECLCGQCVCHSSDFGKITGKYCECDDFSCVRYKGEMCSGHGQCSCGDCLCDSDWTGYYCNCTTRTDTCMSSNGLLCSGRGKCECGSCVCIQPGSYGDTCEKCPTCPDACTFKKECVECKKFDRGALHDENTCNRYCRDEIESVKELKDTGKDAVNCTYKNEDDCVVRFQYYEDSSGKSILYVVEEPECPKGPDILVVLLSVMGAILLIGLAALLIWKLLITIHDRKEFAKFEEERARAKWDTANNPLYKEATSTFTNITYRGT
T1 sequence (P08514 32-887 limits assumed): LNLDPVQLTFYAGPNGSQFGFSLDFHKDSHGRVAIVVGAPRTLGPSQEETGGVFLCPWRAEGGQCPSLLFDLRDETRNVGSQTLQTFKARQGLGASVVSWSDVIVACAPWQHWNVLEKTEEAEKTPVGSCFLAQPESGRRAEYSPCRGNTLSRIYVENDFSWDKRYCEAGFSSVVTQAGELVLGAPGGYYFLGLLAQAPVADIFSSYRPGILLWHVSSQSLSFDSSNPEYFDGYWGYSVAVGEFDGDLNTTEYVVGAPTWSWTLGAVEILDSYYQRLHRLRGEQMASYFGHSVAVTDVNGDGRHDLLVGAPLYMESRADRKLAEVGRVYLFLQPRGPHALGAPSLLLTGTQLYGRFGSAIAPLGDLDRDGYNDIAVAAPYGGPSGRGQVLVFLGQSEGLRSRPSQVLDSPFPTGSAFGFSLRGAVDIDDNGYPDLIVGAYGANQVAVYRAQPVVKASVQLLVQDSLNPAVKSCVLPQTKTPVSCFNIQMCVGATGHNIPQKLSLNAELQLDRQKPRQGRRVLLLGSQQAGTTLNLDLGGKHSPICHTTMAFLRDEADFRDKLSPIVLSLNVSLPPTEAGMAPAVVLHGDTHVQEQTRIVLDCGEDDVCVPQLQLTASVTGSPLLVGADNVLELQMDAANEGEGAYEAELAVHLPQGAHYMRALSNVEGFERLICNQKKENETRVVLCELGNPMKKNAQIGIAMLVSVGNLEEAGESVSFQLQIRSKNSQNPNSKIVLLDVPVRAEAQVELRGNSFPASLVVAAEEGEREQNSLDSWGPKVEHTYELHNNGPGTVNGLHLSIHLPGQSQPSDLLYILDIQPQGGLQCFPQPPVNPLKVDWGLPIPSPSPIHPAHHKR
T1 sequence (P08514 891-1039 limits assumed): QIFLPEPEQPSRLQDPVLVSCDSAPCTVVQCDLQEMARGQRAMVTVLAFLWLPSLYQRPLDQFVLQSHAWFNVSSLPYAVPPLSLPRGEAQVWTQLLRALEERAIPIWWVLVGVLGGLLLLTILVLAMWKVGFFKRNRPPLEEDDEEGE

CCCC(=O)NC(Cc1ccc2cc(OCCCN3CCNCC3)ccc2c1)C(=O)O (centres undefined)
IC50 [1]: 5.4 µM

O=C(O)C(Cc1ccc2cc(OCCCN3CCNCC3)ccc2c1)NS(=O)(=O)c1ccccc1 (centres undefined)
IC50 [2]: 0.53 µM
IC50 [3]: 1.01 µM
IC50 [1]: 0.18 µM
IC50 [4]: 1.32 µM

N=C(N)c1ccc(COc2ccc3cc(CC(NC(=O)c4ccc([N+](=O)[O-])cc4)C(=O)O)ccc3c2)cc1 (centres undefined)
IC50 [1]: 2.1 µM

O=C(NC(Cc1ccc2cc(OCCCN3CCNCC3)ccc2c1)C(=O)O)c1cc(Cl)cc(Cl)c1 (centres undefined)
IC50 [1]: 24.6 µM

O=C(O)C(Cc1ccc2cc(OCCCN3CCNCC3)ccc2c1)NS(=O)(=O)c1ccc([N+](=O)[O-])cc1 (centres undefined)
IC50 [1]: 0.2 µM

O=C(NC(Cc1ccc2cc(OCCCN3CCNCC3)ccc2c1)C(=O)O)c1ccc([N+](=O)[O-])cc1 (centres undefined)
IC50 [1]: 3.4 µM

O=C(O)C(Cc1ccc2cc(OCCN3CCNCC3)ccc2c1)NS(=O)(=O)c1ccc(Br)cc1 (centres undefined)
IC50 [1]: 12.8 µM

N=C(N)c1ccc(COc2ccc3cc(CC(NS(=O)(=O)c4ccccc4)C(=O)O)ccc3c2)cc1 (centres undefined)
IC50 [2]: 22.9 µM
IC50 [3]: 23.6 µM
IC50 [1]: 0.84 µM
IC50 [4]: 27.7 µM

CCCCS(=O)(=O)NC(Cc1ccc2cc(OCc3ccc(C(=N)N)cc3)ccc2c1)C(=O)O (centres undefined)
IC50 [1]: 3.29 µM

Cc1ccc(S(=O)(=O)NC(Cc2ccc3cc(OCc4ccc(C(=N)N)cc4)ccc3c2)C(=O)O)cc1 (centres undefined)
IC50 [1]: 4.01 µM

COc1ccc(S(=O)(=O)NC(Cc2ccc3cc(OCCCN4CCNCC4)ccc3c2)C(=O)O)cc1 (centres undefined)
IC50 [1]: 1.65 µM

O=C(O)C(Cc1ccc2cc(OCCCN3CCNCC3)ccc2c1)NS(=O)(=O)c1ccc(F)cc1 (centres undefined)
IC50 [1]: 0.28 µM

COc1ccc(C(=O)NC(Cc2ccc3cc(OCCCN4CCNCC4)ccc3c2)C(=O)O)cc1 (centres undefined)
IC50 [1]: 12.7 µM

O=C(NC(Cc1ccc2cc(OCCCN3CCNCC3)ccc2c1)C(=O)O)c1cccc(F)c1 (centres undefined)
IC50 [1]: 6.38 µM

O=C(NC(Cc1ccc2cc(OCCCN3CCNCC3)ccc2c1)C(=O)O)c1ccccc1 (centres undefined)
IC50 [1]: 7.9 µM

O=C(O)C(Cc1ccc2cc(OCCC3CCNCC3)ccc2c1)NS(=O)(=O)c1ccc(Br)cc1 (centres undefined)
IC50 [1]: > 100 µM

O=C(O)C(Cc1ccc2cc(OCCCC3CCNCC3)ccc2c1)NS(=O)(=O)c1ccc(Br)cc1 (centres undefined)
IC50 [1]: > 100 µM

CCCCS(=O)(=O)NC(Cc1ccc2cc(OCCCN3CCNCC3)ccc2c1)C(=O)O (centres undefined)
IC50 [1]: 0.52 µM

O=C(O)C(Cc1ccc2cc(OCCCCN3CCNCC3)ccc2c1)NS(=O)(=O)c1ccc(Br)cc1 (centres undefined)
IC50 [1]: 18.8 µM

O=C(O)C(Cc1ccc2cc(OCCCN3CCNCC3)ccc2c1)NS(=O)(=O)c1ccc(Br)cc1 (centres undefined)
IC50 [1]: 0.37 µM

CCCC(=O)NC(Cc1ccc2cc(OCc3ccc(C(=N)N)cc3)ccc2c1)C(=O)O (centres undefined)
IC50 [1]: 1.08 µM

O=C(O)C(Cc1ccc2cc(OCC3CCNCC3)ccc2c1)NS(=O)(=O)c1ccc(Br)cc1 (centres undefined)
IC50 [1]: > 100 µM

O=C(NC(Cc1ccc2cc(OCCCN3CCNCC3)ccc2c1)C(=O)O)c1ccc(F)cc1 (centres undefined)
IC50 [1]: 7.6 µM

Source: BindingDB's records for doi:10.1016/j.ejmech.2016.09.032 (China Pharmaceutical University, 2017)
